Data from ChEMBL document CHEMBL1155016, “Locking the two ends of tetrapeptidic HTLV-I protease inhibitors inside the enzyme” (Bioorg Med Chem, 2008).

Experiments:
Protease = Protease (Human T-cell leukemia virus type I, UniProt Q82134, L40I); test: Inhibition of HTLV1 protease L40I mutant
Summary of the method: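 HTLV-I protease carrying the L40I substitution, which blocks autolysis and stabilises the enzyme; run by the group's earlier reported protocol; potency given as IC50 in nM.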

[1] = biological target: Protease (Human immunodeficiency virus 1) (UniProt Q9YQ12); test: Inhibition of HIV1 protease at 50 nM
Chain of Protease (Human immunodeficiency virus 1) (Q9YQ12 as listed by the source): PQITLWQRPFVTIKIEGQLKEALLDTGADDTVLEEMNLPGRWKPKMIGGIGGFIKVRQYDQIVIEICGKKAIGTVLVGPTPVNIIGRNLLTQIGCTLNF

Chain of Protease (Q82134 entry or part of it L40I): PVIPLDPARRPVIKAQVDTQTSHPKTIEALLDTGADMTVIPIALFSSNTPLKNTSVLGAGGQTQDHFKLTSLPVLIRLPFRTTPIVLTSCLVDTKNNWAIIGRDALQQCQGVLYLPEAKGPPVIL

CCCC(=O)N[C@H](C(=O)N[C@H](C(=O)N[C@@H](Cc1ccccc1)[C@H](O)C(=O)N1CSC(C)(C)[C@H]1C(=O)NCC1CC1)C(C)(C)C)c1ccccc1
IC50 (Protease): 113 nM | inhibition [1]: > 98%

CC(C)CNC(=O)[C@H]1N(C(=O)[C@@H](O)[C@H](Cc2ccccc2)NC(=O)[C@@H](NC(=O)[C@@H](NC(=O)C(C)(C)C)c2ccccc2)C(C)(C)C)CSC1(C)C
IC50 (Protease): 83 nM | inhibition [1]: > 98%

CCCC(=O)N[C@H](C(=O)N[C@H](C(=O)N[C@@H](Cc1ccccc1)[C@H](O)C(=O)N1CSC(C)(C)[C@H]1C(=O)NCC(C)(C)C)C(C)(C)C)c1ccccc1
IC50 (Protease): 74 nM | inhibition [1]: > 98%
